Compounds with a hit are over-represented: about 2.6% of the library has one in this group of screens.
PvdQ acylase – blocks Pseudomonas aeruginosa PvdQ acylase activity | hit rate 0.063% among 340,000 | AID 488965 | inhibition, % at 10 µM | purified PvdQ acylase, fluorescence plate reader; in the data active = inhibition above about 30%, passing the limit was not always enough;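 note: 0% = vehicle neutral wells and 100% = reference inhibitor wells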
Xi reactivation – reactivates the inactive X chromosome in mouse fibroblasts | XiGFP mouse fibroblasts, % GFP-positive cells imaging, 3 d; cells co-treated with 5-aza-dC sensitizer; scaled so ellipticine positive control = 100% | activation, % at 7.58 µM | hit rate 0.055% among 360,000 | AID 743238;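 active = mean normalized replicate activation at least 10% and every replicate at or above 10%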;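 note: 0% = median of on-plate neutral control wells and 100% = ellipticine 6 µM median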
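System: SV40-immortalized XiGFP fibroblast cells, line 68-5-11 / Incubation: 3-day compound exposure, then 15 min fixation at room temperature / Compound: single concentration per compound, delivered by pin transfer / Buffer or medium: DMEM plus 5-aza-dC sensitizer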
SR-BI DiI inh – blocks mouse SR-BI lipid uptake from DiI-HDL | hit rate 0.96% among 320,000 | Q61009 | AID 488896 | inhibition, % at 12.5 µM | ldlA[mSR-BI] CHO cells, DiI-HDL uptake fluorescence, 3 h;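 active = mean replicate inhibition of at least 70% and a set share of replicates each scoring 70 or more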;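 note: 0% = median of neutral control wells and 100% = median of positive control wells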
Target sequence (Q61009 whole entry, looked up): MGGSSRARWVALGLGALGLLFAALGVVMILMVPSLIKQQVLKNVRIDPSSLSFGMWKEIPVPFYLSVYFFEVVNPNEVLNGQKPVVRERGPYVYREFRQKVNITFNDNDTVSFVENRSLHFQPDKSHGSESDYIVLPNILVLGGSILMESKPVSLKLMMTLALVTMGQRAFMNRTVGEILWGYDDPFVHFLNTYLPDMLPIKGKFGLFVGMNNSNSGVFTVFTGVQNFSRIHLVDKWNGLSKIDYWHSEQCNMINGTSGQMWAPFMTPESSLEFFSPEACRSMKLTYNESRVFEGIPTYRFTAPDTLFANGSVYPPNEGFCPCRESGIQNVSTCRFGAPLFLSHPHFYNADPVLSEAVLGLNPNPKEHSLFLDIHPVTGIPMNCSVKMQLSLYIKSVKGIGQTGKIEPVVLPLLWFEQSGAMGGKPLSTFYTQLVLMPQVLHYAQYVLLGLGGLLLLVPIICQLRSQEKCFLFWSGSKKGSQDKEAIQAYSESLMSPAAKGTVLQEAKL
dFosB act – enhances mouse delta FosB homodimer DNA binding | activation, % at 25 µM | AID 493131 | hit rate 0.99% among 340,000 | purified delta FosB, TAMRA-CDK5 oligo fluorescence polarization; percent of positive-control signal above neutral wells;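 active = mean activation above about 17%, with every replicate also reaching it, limit read from the data, passing the limit was not always enough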
Ecoli rRNA inh – selective bacterial rRNA inhibition in E. coli; hit rate 1.6% among 350,000; E. coli WT GFP vs humanized-ribosome RFP mutants, fluorescence, 24 h; stronger effect = lower value; DMSO median 0, no signal -100; AID 720706; GFP signal change (wild-type ribosome), % (concentration not given with the values);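 active = significant combined selectivity score with lowered wild-type GFP, culture density cut under 30%, mutant RFP and density less affected; inactive = any of these conditions unmet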
SR-BI uptake up – SR-BI HDL lipid transfer activation. CHO ldlA[mSR-BI] cells, DiI-HDL uptake fluorescence, 3 h; 100 = double the neutral-control signal. activation, % at 12.5 µM. hit rate 0.096% among 320,000;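 active = mean replicate activation of at least 60% and every replicate at or above 60%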;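 note: 0% = median plate neutral-control signal and 100% = twice that signal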
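material = CHO ldlA[mSR-BI] cells | medium = Ham's F12 with 0.5% BSA, HEPES 25 mM, pH 7.4 | reagent = fluorescent DiI-HDL, 10 µg/mL final | compound dosing = single-point compound dose | incubation = 3 h, 37 °C | measured by = bottom-read fluorescence, 550/595 nm | measure = HDL uptake via cellular fluorescence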
Numbers without * were called inactive; ? = inconclusive; · = not tested or not shown.

SMILES	PvdQ acylase	Xi reactivation	SR-BI DiI inh	dFosB act	Ecoli rRNA inh	SR-BI uptake up
Nn1c(SCc2cc([N+](=O)[O-])cc3c2OCOC3)nnc1-c1ccccn1	-11	0	30	5	13	-30
COc1ccc2cc(C[C@@H]3CC[C@@H](CO)O3)ccc2c1	0	0	5	6	-23*	-5
Cc1[nH]n(-c2ccccc2)c(=O)c1N=Nc1cccc([N+](=O)[O-])c1	-13	0	43	3	4	-43
Clc1ccc(-n2nnnc2-c2cnc3ccccc3c2-c2ccccc2)cc1	1	0	2	3	-21*	-2
CC(CCCN1CCCC1)Nc1ccnc2cc(Cl)ccc12 (configuration not stated)	-20	0	0	42*	-6	0
N/C(=N\N=C\c1ccco1)SC1CC(=O)N(c2ccc(C(=O)O)cc2)C1=O (configuration not stated)	-10	0	-60	5	6	60*
CC(=O)c1ccc(N2CCN(C(=O)Nc3ccc(F)cc3)CC2)cc1	-6	·	-5	-8	·	5
O=C1CC(NC(=O)c2ccc(Cl)cc2)C(=O)N1 (configuration not stated)	-4	0	-3	-5	13	3
CC(C)(C)C1CCC(OC(=O)c2ccncc2)CC1 (configuration not stated)	0	·	-5	-6	·	5
Cc1cc(C)n2c(Nc3ccc4c(c3)OCCO4)c(-c3ccccn3)nc2n1	·	0	·	·	5	·
Cc1ccc(S(=O)(=O)N2CCN(C(=O)COC(=O)c3cc([N+](=O)[O-])ccc3NCCO)CC2)c(C)c1	-8	0	79*	-9	·	-79
COc1cccc(CC(=O)Nc2nc(-c3cc(OC)ccc3OC)cs2)c1	-9	0	20	-8	-24*	-20
C=CCN1C=C/C(=C\C=C(C#N)C#N)c2ccccc21	-6	0	29	-2	-15	-29
Cc1ccc(C(=O)NCc2ccc3c(c2)OCO3)cc1S(=O)(=O)N1CCCCC1	-9	·	14	4	·	-14
CCCCn1c(N)c(-c2nc3ccccc3s2)c2c([N+](=O)[O-])nn(C)c(=O)c21	-9	·	93*	-7	·	-93
COc1cc(/C=C\C(=O)NCc2ccc3[nH]c(C)cc3c2)cc(OC)c1OC	-8	0	76*	5	2	-76
COc1cc(/C=N/NC(=O)c2ccncc2)ccc1OC(=O)c1ccccc1Cl	-4	0	53	-20	-16	-53
CCCCc1ccc(N=N/C(C(=O)Nc2ccc(NC(C)=O)cc2OC)=C(/C)O)cc1	2	0	78*	-2	4	-78
CC(=O)Nc1ccc(S(=O)(=O)Oc2cccc(/C=C3\SC(N)=NC3=O)c2)cc1	-4	0	-2	33*	15	2
O=C(Nc1ccccc1C(=O)Nc1ccc(F)cc1)c1ccco1	-10	0	75*	-6	1	-75
CC(C)(C)/C(COc1ccccc1[N+](=O)[O-])=N/O	-22	0	-13	1	-17*	13
C[C@H]1CN([C@@H](C)CO)C(=O)c2cc(NC(=O)Nc3ccc(F)cc3)ccc2O[C@H]1CN(C)CC1CCCCC1	·	0	·	·	1	·
Cc1cccc(C)c1NC(=O)c1cccc(C(=O)Nc2c(C)cccc2C)n1	-15	0	-23	-7	-25*	23
CC1=C/C(=N\OS(=O)(=O)c2ccccc2)C(C)=CC1=O	-6	·	79*	3	5	-79
NC(=S)N1OC[C@@H]2COc3ccc4ccccc4c3[C@@H]21	1	0	39	-5	-14	-39
SMILES	PvdQ acylase	Xi reactivation	SR-BI DiI inh	dFosB act	Ecoli rRNA inh	SR-BI uptake up
O=C(Cn1cc(/C=N/NC(=O)c2ccccc2Br)c2ccccc21)Nc1ccc(F)cc1	-3	0	-6	-1	10	6
CC(=O)c1cccc(NC(=O)NCc2ccccn2)c1	10	·	26	-2	8	-26
COc1cc2nc(-c3ccccc3)nc(N3CCCC3)c2cc1OC	3	·	46	·	·	-46
COc1ccccc1N(CN1C(=O)c2ccccc2C1=O)C(=O)c1cccc(C)c1	-3	0	-14	-3	-30*	14
CC(=O)Nc1ccc(S(=O)(=O)N(CC(=O)Nc2cc(C)on2)Cc2ccc(F)cc2)cc1	-3	0	-195	-10	-24*	?
O=S(=O)(Nc1ccc2c(c1)nc1n2CCN(Cc2ccccc2)C1)c1ccc(F)cc1	-5	·	-2	-1	·	2
Cc1occc1C(=O)NCc1ccccc1	-4	·	-5	-4	·	5
O/N=C1\CCc2cc(Cl)ccc21	-8	·	-22	-8	·	22
COc1ccccc1-c1nn2c(-c3ccco3)nnc2s1	-10	·	-15	-85	-22*	15
CCOC(=O)c1c(C)n(C)c2ccc(OC)c(NC(=O)CN3CCSCC3)c12	-9	·	-7	-7	·	7
Cc1ccccc1N(C(=O)c1snc(C(N)=O)c1N)C(C(=O)NC1CCCCC1)c1ccc(O)cc1 (configuration not stated)	-9	0	·	5	-1	·
Cc1ccccc1Nc1nc(N)nc(COC(=O)c2cccc(S(=O)(=O)NCc3ccccc3)c2)n1	-18	0	28	-3	·	-28
COC(=O)Cn1c(=NC(=O)c2nc3ccccc3s2)sc2cc(S(N)(=O)=O)ccc21	-15	0	11	?	·	-11
O=C(Nc1nccs1)[C@@H]1CCCN1S(=O)(=O)c1ccccc1F	-8	0	14	1	-2	-14
O=C(CSCc1ccccc1)N/N=C/c1ccccc1OCc1ccccc1	-12	·	5	-11	-27*	-5
CCc1ccc(-c2nc(CN3CCCC(C(=O)O)C3)c(C)o2)cc1 (configuration not stated)	6	0	1	-10	1	-1
COc1ccccc1-c1ccc(SCc2ccc(F)cc2)nn1	-15	0	31	-2	-31*	-31
O=C(Nc1ccc(F)cc1)N1CCN(CCc2ccccc2)CC1	10	0	-15	-7	8	15
COc1cc(OC)c2cc(C(=O)N/N=C/c3cccc(OC)c3O)[nH]c2c1	6	0	121*	-2	-9	-121
COc1cc(OC)cc(-c2c(-c3cccs3)c3cc(-c4ccc5c(c4)OCCO5)ccc3n2C)c1	-18	0	78*	1	5	-78
O=C(O)CCn1cc(-c2ccc(F)cc2)nc1-c1ccncc1	-8	0	-20	0	7	20
Cc1cccnc1NC(=O)CN1C(=O)COc2ccc(Cl)cc21	-28	0	-6	5	3	6
Cc1cc(C(C)(C)C)cc(S(=O)(=O)Nc2ccc(O)c(C(=O)O)c2)c1C	-13	·	-45	0	·	45
